Data published in ChEMBL document CHEMBL1145439, “Fluorine-18-labeled benzamide analogues for imaging the sigma2 receptor status of solid tumors with positron emission tomography” (J Med Chem, 2007).

Legend:
Muscle tissue [1] = experiment: Biodistribution in muscle of mouse EMT6 tumor bearing BALB/c mouse at 10 to 20 uCi after 120 mins; type: ADME, organism-based; settings: in vivo, 2 h
In short: (§1)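 EMT-6 cells (5×10^5 in 100 µL PBS) implanted s.c. in scapular region of female Balb/c mice (~2 months, 17-22 g); studied 7-10 days later at ~0.2 cm3 tumor. 18F tracer 10-20 µCi in 100-150 µL saline via tail vein; ≥4 mice per time point; tissue removed at sacrifice, weighed, gamma-counted; %ID/g calculated.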

[2] = Tumor to fat ratio of the drug in mouse EMT6 tumor bearing BALB/c mouse at 10 to 20 uCi after 2 hrs; type: ADME
In short: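 Tumor-bearing female Balb/c mice (EMT-6 s.c. allograft, ~0.2 cm3) given 10-20 µCi 18F tracer in saline i.v. via tail vein; ≥4 per group; killed 120 min later. Tissues weighed and gamma-counted; ratio = tumor %ID/g divided by that organ's %ID/g.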

Liver [3] = experiment: Biodistribution in liver of mouse EMT6 tumor bearing BALB/c mouse at 10 to 20 uCi after 5 mins; type: ADME, organism-based; settings: in vivo; in short: as §1
Brain [4] = experiment: Biodistribution in brain of EMT6 tumor bearing BALB/c mouse at 10 to 20 uCi after 60 mins; type: ADME, organism-based; settings: in vivo, 1 h; in short: as §1
Adipose tissue [5] = experiment: Biodistribution in fat of mouse EMT6 tumor bearing BALB/c mouse at 10 to 20 uCi after 120 mins; type: ADME, organism-based; settings: in vivo, 2 h; in short: as §1
Lung [6] = experiment: Biodistribution in lung of mouse EMT6 tumor bearing BALB/c mouse at 10 to 20 uCi after 30 mins; type: ADME, organism-based; settings: in vivo, 0.5 h; in short: as §1
EMT6 [7] = experiment: Biodistribution in tumor of mouse EMT6 tumor bearing BALB/c mouse at 10 to 20 uCi after 60 mins; type: ADME, organism-based; settings: emt6, 1 h; in short: as §1
Muscle tissue [8] = experiment: Biodistribution in muscle of mouse EMT6 tumor bearing BALB/c mouse at 10 to 20 uCi after 30 mins; type: ADME, organism-based; settings: in vivo, 0.5 h; in short: as §1
Kidney [9] = experiment: Biodistribution in kidney of mouse EMT6 tumor bearing BALB/c mouse at 10 to 20 uCi after 30 mins; type: ADME, organism-based; settings: in vivo, 0.5 h; in short: as §1
Bone [10] = experiment: Biodistribution in bone of mouse EMT6 tumor bearing BALB/c mouse at 10 to 20 uCi after 5 mins; type: ADME, organism-based, Bone element; settings: in vivo; in short: as §1
Heart [11] = experiment: Biodistribution in heart of mouse EMT6 tumor bearing BALB/c mouse at 10 to 20 uCi after 30 mins; type: ADME, organism-based; settings: in vivo, 0.5 h; in short: as §1
Lung [12] = experiment: Biodistribution in lung of mouse EMT6 tumor bearing BALB/c mouse at 10 to 20 uCi after 120 mins; type: ADME, organism-based; settings: in vivo, 2 h; in short: as §1
Heart [13] = experiment: Biodistribution in heart of EMT6 tumor bearing BALB/c mouse at 10 to 20 uCi after 120 mins; type: ADME, organism-based; settings: in vivo, 2 h; in short: as §1
Blood [14] = experiment: Biodistribution in blood of mouse EMT6 tumor bearing BALB/c mouse at 10 to 20 uCi after 30 mins; type: ADME, organism-based; settings: in vivo, 0.5 h; in short: as §1
Adipose tissue [15] = experiment: Biodistribution in fat of mouse EMT6 tumor bearing BALB/c mouse at 10 to 20 uCi after 60 mins; type: ADME, organism-based; settings: in vivo, 1 h; in short: as §1
Blood [16] = experiment: Biodistribution in blood of mouse EMT6 tumor bearing BALB/c mouse at 10 to 20 uCi after 60 mins; type: ADME, organism-based; settings: in vivo, 1 h; in short: as §1
Adipose tissue [17] = experiment: Biodistribution in fat of mouse EMT6 tumor bearing BALB/c mouse at 10 to 20 uCi after 5 mins; type: ADME, organism-based; settings: in vivo; in short: as §1
Lung [18] = experiment: Biodistribution in lung of mouse EMT6 tumor bearing BALB/c mouse at 10 to 20 uCi after 5 mins; type: ADME, organism-based; settings: in vivo; in short: as §1
Brain [19] = experiment: Biodistribution in brain of EMT6 tumor bearing BALB/c mouse at 10 to 20 uCi after 5 mins; type: ADME, organism-based; settings: in vivo; in short: as §1
Liver [20] = experiment: Biodistribution in liver of mouse EMT6 tumor bearing BALB/c mouse at 10 to 20 uCi after 30 mins; type: ADME, organism-based; settings: in vivo, 0.5 h; in short: as §1
EMT6 [21] = experiment: Biodistribution in tumor of EMT6 tumor bearing BALB/c mouse 10 to 20 uCi after 30 mins; type: ADME, organism-based; settings: emt6, 0.5 h; in short: as §1
Muscle tissue [22] = experiment: Biodistribution in muscle of mouse EMT6 tumor bearing BALB/c mouse at 10 to 20 uCi after 60 mins; type: ADME, organism-based; settings: in vivo, 1 h; in short: as §1
Kidney [23] = experiment: Biodistribution in kidney of mouse EMT6 tumor bearing BALB/c mouse at 10 to 20 uCi after 60 mins; type: ADME, organism-based; settings: in vivo, 1 h; in short: as §1
EMT6 [24] = experiment: Biodistribution in tumor of mouse EMT6 tumor bearing BALB/c mouse at 10 to 20 uCi after 5 mins; type: ADME, organism-based; settings: emt6, 5 min; in short: as §1
Adipose tissue [25] = experiment: Biodistribution in fat of mouse EMT6 tumor bearing BALB/c mouse at 10 to 20 uCi after 30 mins; type: ADME, organism-based; settings: in vivo, 0.5 h; in short: as §1
Liver [26] = experiment: Biodistribution in liver of mouse EMT6 tumor bearing BALB/c mouse at 10 to 20 uCi after 120 mins; type: ADME, organism-based; settings: in vivo, 2 h; in short: as §1
Blood [27] = experiment: Biodistribution in blood of mouse EMT6 tumor bearing BALB/c mouse at 10 to 20 uCi after 5 mins; type: ADME, organism-based; settings: in vivo; in short: as §1
Bone [28] = experiment: Biodistribution in bone of mouse EMT6 tumor bearing BALB/c mouse at 10 to 20 uCi after 60 mins; type: ADME, organism-based, Bone element; settings: in vivo, 1 h; in short: as §1
EMT6 [29] = experiment: Biodistribution in tumor of mouse EMT6 tumor bearing BALB/c mouse at 10 to 20 uCi after 120 mins; type: ADME, organism-based; settings: emt6, 2 h; in short: as §1
Lung [30] = experiment: Biodistribution in lung of mouse EMT6 tumor bearing BALB/c mouse at 10 to 20 uCi after 60 mins; type: ADME, organism-based; settings: in vivo, 1 h; in short: as §1
Heart [31] = experiment: Biodistribution in heart of mouse EMT6 tumor bearing BALB/c mouse at 10 to 20 uCi after 60 mins; type: ADME, organism-based; settings: in vivo, 1 h; in short: as §1
Blood [32] = experiment: Biodistribution in blood of mouse EMT6 tumor bearing BALB/c mouse at 10 to 20 uCi after 120 mins; type: ADME, organism-based; settings: in vivo, 2 h; in short: as §1
Kidney [33] = experiment: Biodistribution in kidney of mouse EMT6 tumor bearing BALB/c mouse at 10 to 20 uCi after 120 mins; type: ADME, organism-based; settings: in vivo, 2 h; in short: as §1
Heart [34] = experiment: Biodistribution in heart of mouse EMT6 tumor bearing BALB/c mouse at 10 to 20 uCi after 5 mins; type: ADME, organism-based; settings: in vivo; in short: as §1
Liver [35] = experiment: Biodistribution in liver of mouse EMT6 tumor bearing BALB/c mouse at 10 to 20 uCi after 60 mins; type: ADME, organism-based; settings: in vivo, 1 h; in short: as §1
Bone [36] = experiment: Biodistribution in bone of mouse EMT6 tumor bearing BALB/c mouse at 10 to 20 uCi after 30 mins; type: ADME, organism-based, Bone element; settings: in vivo, 0.5 h; in short: as §1
Kidney [37] = experiment: Biodistribution in kidney of mouse EMT6 tumor bearing BALB/c mouse at 10 to 20 uCi after 5 mins; type: ADME, organism-based; settings: in vivo; in short: as §1
Muscle tissue [38] = experiment: Biodistribution in muscle of EMT6 tumor bearing BALB/c mouse at 10 to 20 uCi after 5 mins; type: ADME, organism-based; settings: in vivo; in short: as §1
Brain [39] = experiment: Biodistribution in brain of mouse EMT6 tumor bearing BALB/c mouse at 10 to 20 uCi after 120 mins; type: ADME, organism-based; settings: in vivo, 2 h; in short: as §1
Bone [40] = experiment: Biodistribution in bone of mouse EMT6 tumor bearing BALB/c mouse at 10 to 20 uCi after 120 mins; type: ADME, organism-based, Bone element; settings: in vivo, 2 h; in short: as §1
Brain [41] = experiment: Biodistribution in brain of EMT6 tumor bearing BALB/c mouse at 10 to 20 uCi after 30 mins; type: ADME, organism-based; settings: in vivo, 0.5 h; in short: as §1

Drug uptake (Muscle tissue [1]): 0.28 % ID/g
Ratio [2]: 6
Drug uptake (Liver [3]): 32.6 % ID/g
Drug uptake (Brain [4]): 0.32 % ID/g
Drug uptake (Adipose tissue [5]): 0.15 % ID/g
Drug uptake (Lung [6]): 3.08 % ID/g
Drug uptake (EMT6 [7]): 2.09 % ID/g
Drug uptake (Muscle tissue [8]): 0.98 % ID/g
Drug uptake (Kidney [9]): 17.55 % ID/g
Drug uptake (Bone [10]): 2.9 % ID/g
Drug uptake (Heart [11]): 1.55 % ID/g
Drug uptake (Lung [12]): 0.51 % ID/g
Drug uptake (Heart [13]): 0.4 % ID/g
Drug uptake (Blood [14]): 2.81 % ID/g
Drug uptake (Adipose tissue [15]): 0.38 % ID/g
Drug uptake (Blood [16]): 1.69 % ID/g
Drug uptake (Adipose tissue [17]): 2.85 % ID/g
Drug uptake (Lung [18]): 12.08 % ID/g
Drug uptake (Brain [19]): 1.09 % ID/g
Drug uptake (Liver [20]): 13.12 % ID/g
Drug uptake (EMT6 [21]): 2.59 % ID/g
Drug uptake (Muscle tissue [22]): 0.58 % ID/g
Drug uptake (Kidney [23]): 6.92 % ID/g
Drug uptake (EMT6 [24]): 3.28 % ID/g
Drug uptake (Adipose tissue [25]): 0.96 % ID/g
Drug uptake (Liver [26]): 2.3 % ID/g
Drug uptake (Blood [27]): 3.57 % ID/g
Drug uptake (Bone [28]): 1.12 % ID/g
Drug uptake (EMT6 [29]): 0.96 % ID/g
Drug uptake (Lung [30]): 1.6 % ID/g
Drug uptake (Heart [31]): 1.04 % ID/g
Drug uptake (Blood [32]): 0.52 % ID/g
Drug uptake (Kidney [33]): 1.12 % ID/g
Drug uptake (Heart [34]): 3.74 % ID/g
Drug uptake (Liver [35]): 5.69 % ID/g
Drug uptake (Bone [36]): 1.17 % ID/g
Drug uptake (Kidney [37]): 42.94 % ID/g
Drug uptake (Muscle tissue [38]): 1.95 % ID/g
Drug uptake (Brain [39]): 0.2 % ID/g
Drug uptake (Bone [40]): 1.28 % ID/g
Drug uptake (Brain [41]): 0.4 % ID/g
SMILES: COc1cc2c(cc1OC)CN(CCCCNC(=O)c1cc(Br)ccc1OCC[18F])CC2
